The values below come from ChEMBL document CHEMBL1125155, “Preparation and anticonvulsant activity of a series of functionalized alpha-aromatic and alpha-heteroaromatic amino acids” (J Med Chem, 1990).

Data set [1] has as its system Mus musculus. Kind of data set: Concentration required to inhibit seizures was determined in MES test after (ip) administration in mice. It counts as functional. The gist of the method: (§1)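 Male CF-1 mice; compounds dissolved in 30% polyethylene glycol 400, given ip. Screening at 30, 100, 300 mg/kg, four mice per dose, tested at 0.5, 1 and 4 h for protection against maximal electroshock seizures.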

Data set [2] in a line: Neurological toxicity was determined using horizontal screen test in mice after intraperitoneal administration. It counts as organism-based. The conditions noted are these: mouse, in vivo, ip. In short, it runs like this:
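Male CF-1 mice, ip dosing in 30% PEG 400. Previously trained mice placed on a 13 × 13 cm no. 4 mesh wire screen on a vertical rod. Rod rotated 180°; failure to return to top within 1 min counted as impairment.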

The subject of data set [3] is Mus musculus. Kind of data set: Concentration required to inhibit seizures was determined in MES test after (ip) administration in mice; Range is >100 to <300. It counts as functional.
The nature of data set [4]: Neurological toxicity was determined using horizontal screen test in mice after intraperitoneal administration; Range is >100 to <300. It counts as organism-based. Conditions: mouse, in vivo, ip.
Data set [5] relates to Mus musculus. Put plainly: Concentration required to inhibit seizures was determined in MES test after (ip) administration in mice; Range is >25 to <100. The format is functional. The gist of the method:
as §1

The nature of data set [6]: Protective index (TD50/ED50) was determined. The format is functional. In short, it runs like this:
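Ratio of horizontal-screen TD50 to MES ED50, both ip in male CF-1 mice given in 30% PEG 400. Both values taken at time of peak anticonvulsant activity, each from a dose-response curve (10–12 or 12 mice per dose).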

Structures are written as SMILES. Where only a bound is given, the exact number is not on record here.

One may read the ED50 as the dose that gives a 50% effect, or the effect in half of the subjects. Low readings indicate greater potency, high ones weaker potency. The TD50 is the 50% point of the dose-response relation for the toxic effect studied. High values mean lower toxicity, low ones greater toxicity. As to `CC(=O)N[C@H](C)C(=O)NCc1ccccc1`, the ED50 in the data set on Mus musculus [1] is 54.8 mg/kg. Moreover, the TD50 in data set [2] worked out at 214 mg/kg.

In data set [2], `CC(=O)NC(C(=O)NCc1ccccc1)c1ccc[nH]1` (configuration not stated) came in with a TD50 of over 30 mg/kg.

`CC(=O)NC(C(=O)NCc1ccccc1)c1cccn1C` (configuration not stated): the ED50 with Mus musculus [1] was about 300 mg/kg.

The compound `CC(=O)NC(C(=O)NCc1ccccc1)c1ccc(O)cc1` (configuration not stated) had an ED50 in the data set with Mus musculus [1] of over 300 mg/kg.

Consider `CC(=O)NC(C(=O)NCc1ccccc1)c1cc2ccccc2s1` (configuration not stated), for which the ED50 in the data set on Mus musculus [3] is over 100 mg/kg. The same compound returned a TD50 in data set [4] of over 100 mg/kg.

Take `CC(=O)NC(C(=O)NCc1ccccc1)c1ccsc1` (configuration not stated): in data set [2], the TD50 is over 100 mg/kg.

`CC(=O)NC(C(=O)NCc1ccccc1)c1ccccc1` (configuration not stated) registered an ED50 with Mus musculus [1] of 32.1 mg/kg. In addition, the TD50 in data set [2] is over 40 mg/kg.

The compound `CC(=O)NC(C(=O)NCc1ccccc1)c1cc(C)ccc1O` (configuration not stated) yielded an ED50 in the data set on Mus musculus [1] of over 300 mg/kg.

In the data set with Mus musculus [1], `CC(=O)NC(C(=O)NCc1ccccc1)c1c[nH]c2ccccc12` (configuration not stated) returned an ED50 of over 300 mg/kg. Besides, the TD50 in data set [2] is under 300 mg/kg.

`CC(=O)NC(C(=O)NCc1ccccc1)c1ccco1` (configuration not stated) returned an ED50 with Mus musculus [1] of 10.3 mg/kg. The same compound returned a TD50 in data set [2] of about 40 mg/kg.

In the case of `CC(=O)N[C@H](C(=O)NCc1ccccc1)c1ccco1`, the ED50 with Mus musculus [1] was over 25 mg/kg. For the same compound, the TD50 in data set [2] is over 200 mg/kg.

`CC(=O)N[C@@H](C)C(=O)NCc1ccccc1` came in with an ED50 with Mus musculus [1] of 548 mg/kg. For the same compound, the TD50 in data set [2] came to 841 mg/kg.

Compound `CC(=O)NC(C(=O)NCc1ccccc1)c1ccc(C)o1` (configuration not stated) came in with a TD50 in data set [2] of 75.4 mg/kg.

`CC(=O)NC(C(=O)NCc1cccc(F)c1)c1ccco1` (configuration not stated) came in with a TD50 in data set [2] of 136 mg/kg.

As for `CC(=O)NC(C(=O)NCc1ccccc1)c1cccs1` (configuration not stated), in data set [2], the TD50 is over 30 mg/kg.

On to `CC(=O)N[C@@H](C(=O)NCc1ccccc1)c1ccccc1`, for which the ED50 in the data set with Mus musculus [1] worked out at 26.4 mg/kg. In addition, the TD50 in data set [2] was over 80 mg/kg.

In turn, `CCC1(c2ccccc2)C(=O)NC(=O)NC1=O` [PHENOBARBITAL] registered an ED50 in the data set with Mus musculus [1] of 21.8 mg/kg.

Turning to `CC(=O)NC(C(=O)NCc1c(F)cccc1F)c1ccco1` (configuration not stated), in the data set on Mus musculus [5], the ED50 was over 25 mg/kg.

`CC(=O)NC(C(=O)NCc1ccccc1)c1cc2ccccc2o1` (configuration not stated) registered an ED50 in the data set on Mus musculus [3] of over 100 mg/kg. This compound came in with a TD50 in data set [4] of over 100 mg/kg.

Turning to `CC(=O)NC(C(=O)NCc1ccc(F)cc1)c1ccco1` (configuration not stated), in data set [2], the TD50 was determined as 144 mg/kg.

With `CC(=O)N[C@H](C(=O)NCc1ccccc1)c1ccccc1`, the ED50 with Mus musculus [1] was over 300 mg/kg. Also, in data set [2], the TD50 was over 100 mg/kg.

For the compound `CC(=O)NC(C(=O)NCc1ccccc1)c1ccc2ccccc2c1` (configuration not stated), the ED50 with Mus musculus [1] was over 300 mg/kg. This compound yielded a TD50 in data set [2] of over 300 mg/kg.

Regarding `CC(=O)N[C@@H](C(=O)NCc1ccccc1)c1ccco1`, the ED50 in the data set with Mus musculus [1] worked out at 3.3 mg/kg. In data set [6], the Ratio was 7.2. This compound also yielded a TD50 in data set [2] of 23.8 mg/kg.

In the data set on Mus musculus [1], `COc1ccc(C(NC(C)=O)C(=O)NCc2ccccc2)cc1` (configuration not stated) returned an ED50 of over 300 mg/kg.
